Source: ChEMBL document CHEMBL3286171 (Eur J Med Chem, 2014)
pIC50: −log10 of the molar value.

Assays:
[1] = molecular target: Cholinesterase (Equus caballus, UniProt P81908); test: Inhibition of equine serum BuChE using butyrylthiocholine iodide as substrate preincubated for 20 mins followed by substrate addition measured after 25 mins by Ellman's method
In short: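 Ellman-type colorimetric assay in 0.1 M phosphate buffer pH 8.0 with 0.05 U/mL BuChE and 0.35 mM DTNB. Serial inhibitor dilutions pre-incubated with the mix for 20 min, then butyrylthiocholine iodide added (final 0.5 mM). […] At least three experiments in triplicate, mean ± SEM.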

[2] = Drug absorption in human intestine
[3] = molecular target: T1, Amine oxidase [flavin-containing] A (Rattus norvegicus, UniProt P21396); test: Inhibition of MAO-A in rat liver homogenate using [14C]-5HT as substrate preincubated for 30 mins followed by substrate addition measured after 20 mins by liquid scintillation counting analysis; type: tissue-based
T1 sequence (P21396 whole entry): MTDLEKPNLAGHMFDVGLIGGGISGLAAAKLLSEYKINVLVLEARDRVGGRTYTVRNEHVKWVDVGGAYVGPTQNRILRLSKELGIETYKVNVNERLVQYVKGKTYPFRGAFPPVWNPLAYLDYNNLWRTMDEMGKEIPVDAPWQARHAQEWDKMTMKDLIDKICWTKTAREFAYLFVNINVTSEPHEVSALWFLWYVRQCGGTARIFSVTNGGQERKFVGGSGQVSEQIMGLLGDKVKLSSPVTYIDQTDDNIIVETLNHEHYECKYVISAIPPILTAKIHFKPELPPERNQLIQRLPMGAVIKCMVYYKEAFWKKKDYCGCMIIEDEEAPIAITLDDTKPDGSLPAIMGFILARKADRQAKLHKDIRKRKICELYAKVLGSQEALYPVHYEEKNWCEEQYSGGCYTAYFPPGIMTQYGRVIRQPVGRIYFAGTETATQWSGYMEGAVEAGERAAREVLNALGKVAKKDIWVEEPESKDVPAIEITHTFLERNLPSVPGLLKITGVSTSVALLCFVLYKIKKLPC
In short: (§1)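 MAO source was rat liver homogenate. Enzyme pre-incubated 30 min with a range of inhibitor concentrations in 50 mM phosphate buffer, pH 7.4. Substrates: MAO A, 100 μM [14C]-5-HT (0.5 mCi/mmol), reaction 20 min; MAO B, 20 μM [14C]-PEA (2.5 mCi/mmol), reaction 4 min. Final volume 225 μl.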

[4] = molecular target: T2, Amine oxidase [flavin-containing] B (Rattus norvegicus, UniProt P19643); test: Inhibition of MAO-B in rat liver homogenate using [14C]-phenylethylamine as substrate preincubated for 30 mins followed by substrate addition measured after 4 mins by liquid scintillation counting analysis; type: tissue-based; in short: as §1
T2 sequence (P19643 whole entry): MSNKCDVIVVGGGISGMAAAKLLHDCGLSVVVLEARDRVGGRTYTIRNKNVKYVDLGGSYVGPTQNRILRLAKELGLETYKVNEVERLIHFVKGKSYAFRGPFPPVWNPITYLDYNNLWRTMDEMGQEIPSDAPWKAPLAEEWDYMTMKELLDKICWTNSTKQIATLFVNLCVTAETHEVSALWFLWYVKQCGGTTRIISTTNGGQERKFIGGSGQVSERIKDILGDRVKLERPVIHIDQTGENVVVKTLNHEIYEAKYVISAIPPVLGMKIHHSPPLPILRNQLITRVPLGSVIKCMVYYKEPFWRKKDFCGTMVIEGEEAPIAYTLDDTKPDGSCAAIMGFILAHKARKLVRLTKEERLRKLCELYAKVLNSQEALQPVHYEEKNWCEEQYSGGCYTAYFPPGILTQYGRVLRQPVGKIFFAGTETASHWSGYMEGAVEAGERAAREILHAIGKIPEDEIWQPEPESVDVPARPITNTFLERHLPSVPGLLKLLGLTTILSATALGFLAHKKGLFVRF

[5] = Effective permeability across human intestinal membrane by Ussing chamber technique
[6] = Protein binding in plasma (unknown origin)
[7] = Apparent permeability in MDCK cells; conditions: dog
[8] = Permeability in human Caco2 cells; conditions: Caco-2
[9] = molecular target: Acetylcholinesterase (Electrophorus electricus, UniProt O42275); test: Inhibition of electric eel AChE using acetylthiocholine iodide as substrate preincubated for 20 mins followed by substrate addition measured after 5 mins by Ellman's method
Acetylcholinesterase, sequence (O42275 whole entry): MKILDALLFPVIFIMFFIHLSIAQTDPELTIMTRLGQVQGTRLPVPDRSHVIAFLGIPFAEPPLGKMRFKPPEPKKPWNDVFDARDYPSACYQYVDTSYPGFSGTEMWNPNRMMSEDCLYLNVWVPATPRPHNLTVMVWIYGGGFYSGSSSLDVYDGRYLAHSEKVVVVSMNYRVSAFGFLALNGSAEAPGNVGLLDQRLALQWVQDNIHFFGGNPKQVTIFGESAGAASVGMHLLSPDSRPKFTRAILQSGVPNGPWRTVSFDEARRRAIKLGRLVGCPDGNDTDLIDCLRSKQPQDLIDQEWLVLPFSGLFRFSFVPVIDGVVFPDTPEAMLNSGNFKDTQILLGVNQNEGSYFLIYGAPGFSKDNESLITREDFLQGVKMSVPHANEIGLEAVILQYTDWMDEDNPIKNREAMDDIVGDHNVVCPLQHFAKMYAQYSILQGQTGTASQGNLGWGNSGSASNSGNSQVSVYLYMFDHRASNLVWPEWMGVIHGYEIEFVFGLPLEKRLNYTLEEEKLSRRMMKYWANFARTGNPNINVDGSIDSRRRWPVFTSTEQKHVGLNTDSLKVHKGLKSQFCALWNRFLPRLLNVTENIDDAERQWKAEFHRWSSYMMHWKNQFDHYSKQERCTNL

Cholinesterase, sequence (P81908 whole entry): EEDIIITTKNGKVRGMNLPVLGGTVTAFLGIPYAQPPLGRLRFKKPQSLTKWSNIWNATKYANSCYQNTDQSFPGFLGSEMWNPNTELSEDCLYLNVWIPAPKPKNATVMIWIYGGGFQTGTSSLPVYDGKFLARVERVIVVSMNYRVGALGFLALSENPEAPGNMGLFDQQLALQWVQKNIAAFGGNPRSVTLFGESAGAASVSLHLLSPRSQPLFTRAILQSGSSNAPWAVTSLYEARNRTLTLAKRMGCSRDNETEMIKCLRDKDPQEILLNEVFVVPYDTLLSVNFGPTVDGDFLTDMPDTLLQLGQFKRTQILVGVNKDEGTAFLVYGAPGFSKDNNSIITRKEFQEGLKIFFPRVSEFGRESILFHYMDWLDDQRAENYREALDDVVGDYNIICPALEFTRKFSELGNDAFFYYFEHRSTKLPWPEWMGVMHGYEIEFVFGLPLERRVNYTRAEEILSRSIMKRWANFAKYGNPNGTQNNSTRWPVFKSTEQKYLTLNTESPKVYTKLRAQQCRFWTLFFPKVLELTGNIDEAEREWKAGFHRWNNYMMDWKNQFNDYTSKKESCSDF

SMILES	pIC50 [1]	Fa [2]	pIC50 [3]	pIC50 [4]	Papp [5]	fraction unbound [6]	Papp [7]	Papp [8]	pIC50 [9]
C#CCN(Cc1ccc(O)c2ncccc12)C1CCN(Cc2ccccc2)CC1	≤ 4.00	96.8%	≤ 4.00	≤ 4.00	447 ×10⁻⁶ cm/s	0.273	35.1 ×10⁻⁶ cm/s	4.57 ×10⁻⁶ cm/s	≤ 4.00
C#CCN(Cc1ccc(O)c2ncccc12)CC1CCN(Cc2ccccc2)CC1	–	96.8%	–	–	499 ×10⁻⁶ cm/s	0.236	32.6 ×10⁻⁶ cm/s	5.23 ×10⁻⁶ cm/s	–
C#CCN(CCC1CCN(Cc2ccccc2)CC1)Cc1ccc(O)c2ncccc12	–	96.9%	–	–	559 ×10⁻⁶ cm/s	0.229	31.3 ×10⁻⁶ cm/s	5.44 ×10⁻⁶ cm/s	–
C#CCN(CCCC1CCN(Cc2ccccc2)CC1)Cc1ccc(O)c2ncccc12	–	96.9%	–	–	624 ×10⁻⁶ cm/s	0.226	30.2 ×10⁻⁶ cm/s	5.41 ×10⁻⁶ cm/s	–
C#CCN(C)Cc1ccc(O)c2ncccc12	–	95.9%	7.24	5.82	250 ×10⁻⁶ cm/s	0.31	42.9 ×10⁻⁶ cm/s	4.29 ×10⁻⁶ cm/s	≤ 4.00
